In ChEMBL document CHEMBL3407339, “A novel series of thiazolyl-pyrazoline derivatives: synthesis and evaluation of antifungal activity, cytotoxicity and genotoxicity” (Eur J Med Chem, 2015):
Values after ≈ are worked out from the molar mass of the structure shown.

Tests used:
[1] = tested on: [Candida] zeylanoides; assay: Antifungal activity against Candida zeylanoides NRLL Y 1774 after 48 hrs by broth microdilution assay; type: functional; settings: Dujonia zeylanoides, NRLL Y 1774, 48 h
Procedure, shortened: (§1)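 Broth microdilution of DMSO stocks serially diluted in sterile water (4 to 0.0039 mg/mL). Yeasts grown on SDA at 37 °C for 24 h, suspended in double-strength PDB at 10⁵ spores/mL. Incubated at 37 °C for 48 h, then sprayed with 0.5% aqueous TTC. MIC = lowest concentration inhibiting visible growth. Ketoconazole reference.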

[2] = tested on: Fusarium solani; assay: Antifungal activity against Fusarium solani NRRL 13414 after 72 hrs by broth microdilution assay; type: functional; settings: NRRL 13414, 72 h
Procedure, shortened: (§2)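 Compounds dissolved in DMSO, diluted in sterile distilled water from 4 to 0.0039 mg/mL. Molds grown on PDA at 25 °C for 5 days, suspended in double-strength PDB at 10⁵ spores/mL. Incubated at 25 °C for 72 h; mycelial growth read under stereo microscope. MIC = lowest concentration inhibiting visible growth. Ketoconazole reference.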

[3] = tested on: Aspergillus flavus; assay: Antifungal activity against Aspergillus flavus NRRL 980 after 72 hrs by broth microdilution assay; type: functional; settings: NRRL 980, 72 h; procedure, shortened: as §2
[4] = tested on: Aspergillus parasiticus; assay: Antifungal activity against Aspergillus parasiticus NRRL 465 after 72 hrs by broth microdilution assay; type: functional; settings: NRRL 465, 72 h; procedure, shortened: as §2
[5] = tested on: Candida parapsilosis; assay: Antifungal activity against Candida parapsilosis NRLL Y 12696 after 48 hrs by broth microdilution assay; type: functional; settings: Lodderomyces parapsilosis, NRLL Y 12696, 48 h; procedure, shortened: as §1
[6] = tested on: Pichia kudriavzevii; assay: Antifungal activity against Candida krusei NRLL Y 7179 after 48 hrs by broth microdilution assay; type: functional; settings: NRLL Y 7179, 48 h; procedure, shortened: as §1
[7] = tested on: Nakaseomyces glabratus; assay: Antifungal activity against Candida glabrata clinical isolate after 48 hrs by broth microdilution assay; type: functional; procedure, shortened: as §1
[8] = tested on: Candida albicans; assay: Antifungal activity against Candida albicans ATCC 90028 after 48 hrs by broth microdilution assay; type: functional; settings: ATCC 90028, 48 h; procedure, shortened: as §1
[9] = tested on: Aspergillus niger; assay: Antifungal activity against Aspergillus niger ATCC 1094 after 72 hrs by broth microdilution assay; type: functional; settings: ATCC 1094, 72 h; procedure, shortened: as §2
[10] = tested on: Candida tropicalis; assay: Antifungal activity against Candida tropicalis NRLL Y 12968 after 48 hrs by broth microdilution assay; type: functional; settings: NRLL Y 12968, 48 h; procedure, shortened: as §1
[11] = tested on: A549; assay: Antiproliferative activity against human A549 cells after 24 hrs by XTT assay; type: functional, cell-based; settings: A549, 24 h
Procedure, shortened: (§3)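 A549 cells in RPMI and NIH/3T3 cells in DMEM, each with fetal calf serum, antibiotics and 7.5% NaHCO₃, at 37 °C, 5% CO₂. Seeded at 20,000 cells/well, 24 h, then compounds added in medium at 500–3.9 doses (final DMSO <0.1%) for 24 h. XTT read after 3 h at 480 nm (ref 680 nm). IC₅₀ by non-linear regression; triplicates; cisplatin control.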

[12] = Cytotoxicity against mouse NIH/3T3 cells after 24 hrs by XTT assay; type: cell-based; settings: NIH3T3, 24 h; procedure, shortened: as §3

SMILES | MIC [1] [µg/mL] | MIC [2] [µg/mL] | MIC [3] [µg/mL] | MIC [4] [µg/mL] | MIC [5] [µg/mL] | MIC [6] [µg/mL] | MIC [7] [µg/mL] | MIC [8] [µg/mL] | MIC [9] [µg/mL] | MIC [10] [µg/mL] | IC50 [11] [µg/mL] | IC50 [12] [µg/mL]
COc1ccc(-c2csc(N3N=C(c4ccc(Cl)s4)CC3c3ccc(F)cc3)n2)cc1 (stereo unspecified) | 250 (≈ 532 µM) | 250 (≈ 532 µM) | 250 (≈ 532 µM) | 250 (≈ 532 µM) | 250 (≈ 532 µM) | 250 (≈ 532 µM) | 125 (≈ 266 µM) | 250 (≈ 532 µM) | 250 (≈ 532 µM) | 250 (≈ 532 µM) | > 500 | 103 (≈ 219 µM)
Fc1ccc(C2CC(c3ccc(Cl)s3)=NN2c2nc(-c3ccc4c(c3)OCO4)cs2)cc1 (stereo unspecified) | 250 (≈ 517 µM) | 250 (≈ 517 µM) | 250 (≈ 517 µM) | 250 (≈ 517 µM) | 250 (≈ 517 µM) | 250 (≈ 517 µM) | 125 (≈ 258 µM) | 250 (≈ 517 µM) | 250 (≈ 517 µM) | 250 (≈ 517 µM) | > 500 | 73.8 (≈ 152 µM)
COc1ccc(-c2csc(N3N=C(c4ccc(C)s4)CC3c3ccc(F)cc3)n2)cc1 (stereo unspecified) | 500 (≈ 1110 µM) | 250 (≈ 556 µM) | 250 (≈ 556 µM) | 250 (≈ 556 µM) | 500 (≈ 1110 µM) | 500 (≈ 1110 µM) | 250 (≈ 556 µM) | 500 (≈ 1110 µM) | 250 (≈ 556 µM) | 500 (≈ 1110 µM) | 184 (≈ 408 µM) | 146 (≈ 326 µM)
CS(=O)(=O)c1ccc(-c2csc(N3N=C(c4ccc(Cl)s4)CC3c3ccc(F)cc3)n2)cc1 (stereo unspecified) | 250 (≈ 483 µM) | 250 (≈ 483 µM) | 250 (≈ 483 µM) | 250 (≈ 483 µM) | 250 (≈ 483 µM) | 250 (≈ 483 µM) | 250 (≈ 483 µM) | 250 (≈ 483 µM) | 250 (≈ 483 µM) | 250 (≈ 483 µM) | > 500 | > 500
Cc1ccc(C2=NN(c3nc(-c4ccccc4)cs3)C(c3ccc(F)cc3)C2)s1 (stereo unspecified) | 500 (≈ 1190 µM) | 250 (≈ 596 µM) | 250 (≈ 596 µM) | 250 (≈ 596 µM) | 500 (≈ 1190 µM) | 500 (≈ 1190 µM) | 125 (≈ 298 µM) | 500 (≈ 1190 µM) | 250 (≈ 596 µM) | 500 (≈ 1190 µM) | > 500 | > 500
Cc1ccc(C2=NN(c3nc(-c4ccc(Br)cc4)cs3)C(c3ccc(F)cc3)C2)s1 (stereo unspecified) | 250 (≈ 502 µM) | 250 (≈ 502 µM) | 250 (≈ 502 µM) | 250 (≈ 502 µM) | 250 (≈ 502 µM) | 250 (≈ 502 µM) | 125 (≈ 251 µM) | 250 (≈ 502 µM) | 250 (≈ 502 µM) | 250 (≈ 502 µM) | > 500 | > 500
N#Cc1ccc(-c2csc(N3N=C(c4ccc(Cl)s4)CC3c3ccc(F)cc3)n2)cc1 (stereo unspecified) | 250 (≈ 538 µM) | 250 (≈ 538 µM) | 250 (≈ 538 µM) | 250 (≈ 538 µM) | 250 (≈ 538 µM) | 250 (≈ 538 µM) | 125 (≈ 269 µM) | 250 (≈ 538 µM) | 250 (≈ 538 µM) | 250 (≈ 538 µM) | > 500 | > 500
Cc1ccc(-c2csc(N3N=C(c4ccc(C)s4)CC3c3ccc(F)cc3)n2)cc1 (stereo unspecified) | 500 (≈ 1150 µM) | 250 (≈ 577 µM) | 250 (≈ 577 µM) | 250 (≈ 577 µM) | 500 (≈ 1150 µM) | 500 (≈ 1150 µM) | 250 (≈ 577 µM) | 500 (≈ 1150 µM) | 250 (≈ 577 µM) | 500 (≈ 1150 µM) | > 500 | > 500
